Results taken from publication PMC9009525 (ACS synthetic biology, 2021).
Ends that are not written are not given here.

Test system: T7 Express LysY/I^q E. coli
Test: Induction test: growth
Format: cell-based, Escherichia coli
Conditions: 0.50 mM IPTG, LB with kan, 37 °C, OD600 over nine hours
Summary of the method: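 T7 Express LysY/Iq E. coli transformed with 80 ng pETh vector carrying oncocin or a negative control, each separately. After SOC recovery, cells were pelleted and resuspended in LB with 50 µg mL-1 kanamycin. This suspension seeded LB-kanamycin (1:100) containing 0 to 0.50 mM IPTG. Cultures were shaken at 250 rpm at 37 °C for nine hours, with OD600 read every 50 minutes.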

VDKPPYLPRPRPPRRIYNR-NH2 (C-terminus assumed) [oncocin]
growth of oncocin-expressing E. coli upon induction (in words): nearly complete growth inhibition
